From ChEMBL document CHEMBL2150901, “Synthesis and biological activity of tricyclic cycloalkylimidazo-, pyrimido- and diazepinopurinediones” (Eur J Med Chem, 2011)
The source made the active and inactive calls. The rule behind the calls is not given here.

What was measured:
[1] = system: Mus musculus; test: Anticonvulsant activity in F1 albino mouse assessed as protection against maximal electroshock-induced seizures at 300 mg/kg, ip after 4 hrs; format: functional, organism-based; design: dose 300 mg/kg
Procedure, shortened: (§1)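 Male albino F-1 mice (18–25 g), groups of 1–5 (rotorod 2–8). Compound given ip as a suspension in 0.5% methylcellulose at 30, 100 and 300 mg/kg. Seizures by maximal electroshock or subcutaneous pentylenetetrazole; neurotoxicity by rotorod. Read at 0.5 and 4 h, with some at 0.25, 1 and 2 h. Value is the minimum active dose, with protected (or toxic)/tested animals.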

[2] = system: Mus musculus; test: Anticonvulsant activity in F1 albino mouse assessed as protection against subcutaneous pentylenetetrazole-induced seizures at 300 mg/kg, ip after 4 hrs; format: functional, organism-based; design: dose 300 mg/kg; procedure, shortened: as §1
[3] = system: Mus musculus; test: Neurotoxicity in F1 albino mouse assessed as minimal motor impairment at 300 mg/kg, ip after 0.5 hrs by rotorod test; format: toxicity, organism-based; design: dose 300 mg/kg, route intraperitoneal; details: in vivo; procedure, shortened: as §1
[4] = organism: Rattus norvegicus; test: Selectivity ratio of Ki for adenosine A1 receptor in rat brain cortical membrane to Ki for adenosine A2A receptor in rat brain striatal membrane; format: cell membranes
Procedure, shortened: (§2)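 Ki ratios from radioligand competition binding. Rat A1 used brain cortical membranes and rat A2A used brain striatal membranes. Human A1 and A2A used membranes of CHO cells expressing the receptors. A1 radioligand [³H]CCPA; A2A radioligand [³H]MSX-2. Potent compounds were tested at 6–7 concentrations spanning 3 orders of magnitude.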

[5] = target: T1, Adenosine receptor A2b (Homo sapiens, UniProt P29275); test: Displacement of [3H]PSB-603 from human recombinant adenosine A2B receptor expressed in CHO cells; format: cell-based
T1 sequence (P29275 whole entry): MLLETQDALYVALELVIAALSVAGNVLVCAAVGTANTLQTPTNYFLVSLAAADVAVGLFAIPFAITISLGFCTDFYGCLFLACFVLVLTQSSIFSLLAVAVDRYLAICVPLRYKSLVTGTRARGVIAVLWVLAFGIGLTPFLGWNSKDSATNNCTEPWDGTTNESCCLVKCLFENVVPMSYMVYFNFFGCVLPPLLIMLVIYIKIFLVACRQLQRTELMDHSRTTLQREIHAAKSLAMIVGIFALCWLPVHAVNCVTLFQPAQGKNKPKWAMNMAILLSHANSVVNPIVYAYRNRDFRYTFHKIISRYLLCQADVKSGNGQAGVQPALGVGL
Procedure, shortened: (§3)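 CHO cell membranes expressing the human receptor. Radioligands: A1 [3H]CCPA; A2B [3H]ZM241385 or [3H]PSB-603; A3 [3H]PSB-11. […] Potent compounds run at 6–7 concentrations spanning 3 orders of magnitude; Ki ± SEM.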

[6] = system: Mus musculus; test: Anticonvulsant activity in F1 albino mouse assessed as protection against maximal electroshock-induced seizures at 300 mg/kg, ip after 0.25 hrs; format: functional, organism-based; design: dose 300 mg/kg; procedure, shortened: as §1
[7] = system: Mus musculus; test: Neurotoxicity in F1 albino mouse assessed as minimal motor impairment at 300 mg/kg, ip after 0.25 hrs by rotorod test; format: toxicity, organism-based; design: dose 300 mg/kg, route intraperitoneal; details: in vivo; procedure, shortened: as §1
[8] = target: T2, Adenosine receptor A2b (Homo sapiens) (UniProt P29275); test: Displacement of [3H]PSB-603 from human recombinant adenosine A2B receptor expressed in CHO cells at 10 uM; format: cell-based; procedure, shortened: as §3
T2 sequence (whole entry): T1 sequence (P29275 whole entry)

[9] = system: Mus musculus; test: Neurotoxicity in F1 albino mouse assessed as minimal motor impairment at 300 mg/kg, ip after 1 hr by rotorod test; format: toxicity, organism-based; design: dose 300 mg/kg, route intraperitoneal; details: in vivo; procedure, shortened: as §1
[10] = system: Mus musculus; test: Anticonvulsant activity in F1 albino mouse assessed as protection against subcutaneous pentylenetetrazole-induced seizures at 300 mg/kg, ip after 0.25 hrs; format: functional, organism-based; design: dose 300 mg/kg; procedure, shortened: as §1
[11] = target: T3, Adenosine receptor A1 (Rattus norvegicus, UniProt P25099); test: Displacement of [3H]CCPA from adenosine A1 receptor in rat brain cortical membrane; format: cell membranes
T3 sequence (P25099 whole entry): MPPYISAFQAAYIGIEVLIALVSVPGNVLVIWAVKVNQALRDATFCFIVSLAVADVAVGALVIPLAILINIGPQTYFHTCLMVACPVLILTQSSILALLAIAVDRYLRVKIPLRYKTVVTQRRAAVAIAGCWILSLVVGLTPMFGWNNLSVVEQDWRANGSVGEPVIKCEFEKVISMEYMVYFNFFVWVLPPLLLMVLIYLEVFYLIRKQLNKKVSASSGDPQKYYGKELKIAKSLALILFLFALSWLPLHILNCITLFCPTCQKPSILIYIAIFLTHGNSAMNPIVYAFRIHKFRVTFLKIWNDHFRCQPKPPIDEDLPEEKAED

[12] = target: T4, Adenosine receptor A1 (Homo sapiens) (UniProt P30542); test: Displacement of [3H]CCPA from human recombinant adenosine A1 receptor expressed in CHO cells at 10 uM; format: cell-based; procedure, shortened: as §3
T4 sequence (whole entry): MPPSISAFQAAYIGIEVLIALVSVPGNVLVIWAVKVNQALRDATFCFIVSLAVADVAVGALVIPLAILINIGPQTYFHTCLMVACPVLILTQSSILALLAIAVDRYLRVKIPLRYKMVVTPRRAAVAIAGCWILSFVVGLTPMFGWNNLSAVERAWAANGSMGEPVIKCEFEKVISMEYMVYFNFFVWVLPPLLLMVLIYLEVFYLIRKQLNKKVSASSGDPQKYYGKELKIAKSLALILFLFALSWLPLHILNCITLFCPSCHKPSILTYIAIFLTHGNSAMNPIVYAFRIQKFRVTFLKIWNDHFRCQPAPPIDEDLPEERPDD

[13] = target: T5, Adenosine receptor A1 (Rattus norvegicus) (UniProt P25099); test: Displacement of [3H]CCPA from adenosine A1 receptor in rat brain cortical membrane at 25 uM; format: cell membranes
T5 sequence (whole entry): T3 sequence (P25099 whole entry)

[14] = target: Adenosine receptor A2a (Rattus norvegicus) (UniProt P30543); details: Brain, Membrane, 25 uM
[15] = target: T6, Adenosine receptor A2a (Homo sapiens, UniProt P29274); test: Displacement of [3H]MSX-2 from human recombinant adenosine A2A receptor expressed in CHO cells; format: cell-based
[16] = system: Mus musculus; test: Anticonvulsant activity in F1 albino mouse assessed as protection against maximal electroshock-induced seizures at 300 mg/kg, ip after 0.5 hrs; format: functional, organism-based; design: dose 300 mg/kg; procedure, shortened: as §1
[17] = target: T6, Adenosine receptor A2a; details: CHO, 10 uM
[18] = system: Mus musculus; test: Anticonvulsant activity in F1 albino mouse assessed as protection against subcutaneous pentylenetetrazole-induced seizures at 300 mg/kg, ip after 1 hr; format: functional, organism-based; design: dose 300 mg/kg; procedure, shortened: as §1
[19] = system: Mus musculus; test: Anticonvulsant activity in F1 albino mouse assessed as protection against subcutaneous pentylenetetrazole-induced seizures at 300 mg/kg, ip after 0.5 hrs; format: functional, organism-based; design: dose 300 mg/kg; procedure, shortened: as §1
[20] = system: Mus musculus; test: Neurotoxicity in F1 albino mouse assessed as minimal motor impairment at 300 mg/kg, ip after 4 hrs by rotorod test; format: toxicity, organism-based; design: dose 300 mg/kg, route intraperitoneal; details: in vivo; procedure, shortened: as §1
[21] = target: Adenosine receptor A2a (Rattus norvegicus, UniProt P30543); test: Displacement of [3H]MSX-2 from adenosine A2A receptor in rat brain striatal membrane; format: cell membranes
[22] = target: T7, Adenosine receptor A1 (Homo sapiens, UniProt P30542); test: Displacement of [3H]CCPA from human recombinant adenosine A1 receptor expressed in CHO cells; format: cell-based
T7 sequence (P30542 whole entry): T4 sequence (whole entry)

[23] = target: T8, Adenosine receptor A3 (Homo sapiens, UniProt P0DMS8); test: Displacement of [3H]PSB-11 from human recombinant adenosine A3 receptor expressed in CHO cells; format: cell-based
T8 sequence (P0DMS8 whole entry): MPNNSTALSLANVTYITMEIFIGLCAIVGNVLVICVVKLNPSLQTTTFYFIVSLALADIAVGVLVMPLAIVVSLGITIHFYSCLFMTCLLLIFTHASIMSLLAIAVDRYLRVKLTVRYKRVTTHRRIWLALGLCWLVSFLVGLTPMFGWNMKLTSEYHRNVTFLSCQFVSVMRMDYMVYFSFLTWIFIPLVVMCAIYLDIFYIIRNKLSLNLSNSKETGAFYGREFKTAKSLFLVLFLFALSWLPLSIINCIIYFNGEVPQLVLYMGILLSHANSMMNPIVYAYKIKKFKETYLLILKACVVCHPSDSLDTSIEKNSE

[24] = system: Mus musculus; test: Anticonvulsant activity in F1 albino mouse assessed as protection against maximal electroshock-induced seizures at 300 mg/kg, ip after 1 hr; format: functional, organism-based; design: dose 300 mg/kg; procedure, shortened: as §1
[25] = target: T2, Adenosine receptor A2b (Homo sapiens); details: CHO, 10 uM
[26] = system: CHO; test: Selectivity ratio of Ki for human recombinant adenosine A2A receptor expressed in CHO cells to Ki for adenosine A2A receptor in rat brain striatal membrane; format: cell-based; procedure, shortened: as §2
[27] = system: CHO; test: Selectivity ratio of Ki for adenosine A1 receptor in rat brain cortical membrane to Ki for human recombinant adenosine A1 receptor expressed in CHO cells; format: cell-based; procedure, shortened: as §2
[28] = target: T9, Adenosine receptor A3 (Homo sapiens) (UniProt P0DMS8); test: Displacement of [3H]PSB-11 from human recombinant adenosine A3 receptor expressed in CHO cells at 10 uM; format: cell-based; procedure, shortened: as §3
T9 sequence (whole entry): T8 sequence (P0DMS8 whole entry)

[29] = system: Mus musculus; test: Anticonvulsant activity in F1 albino mouse assessed as protection against subcutaneous pentylenetetrazole-induced seizures at 100 mg/kg, ip after 0.5 hrs; format: functional, organism-based; design: dose 100 mg/kg; procedure, shortened: as §1
[30] = target: T5, Adenosine receptor A1 (Rattus norvegicus); details: Brain, 10 uM
[31] = system: Mus musculus; test: Neurotoxicity in F1 albino mouse assessed as minimal motor impairment at 100 mg/kg, ip after 0.5 hrs by rotorod test; format: toxicity, organism-based; design: dose 100 mg/kg, route intraperitoneal; details: in vivo; procedure, shortened: as §1

T6 sequence (P29274 whole entry): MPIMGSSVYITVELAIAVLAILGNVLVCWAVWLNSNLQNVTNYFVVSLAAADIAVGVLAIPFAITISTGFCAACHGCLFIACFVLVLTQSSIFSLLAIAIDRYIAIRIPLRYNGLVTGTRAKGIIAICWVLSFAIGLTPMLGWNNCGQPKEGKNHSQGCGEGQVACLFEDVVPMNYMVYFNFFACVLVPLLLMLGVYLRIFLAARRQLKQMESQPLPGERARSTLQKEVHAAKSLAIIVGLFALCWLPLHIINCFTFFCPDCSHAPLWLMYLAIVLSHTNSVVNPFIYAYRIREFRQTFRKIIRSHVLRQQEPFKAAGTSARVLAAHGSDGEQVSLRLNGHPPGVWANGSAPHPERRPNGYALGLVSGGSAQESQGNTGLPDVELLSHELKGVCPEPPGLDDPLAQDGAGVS
Sequence of Adenosine receptor A2a (Rattus norvegicus, UniProt P30543) (P30543 whole entry): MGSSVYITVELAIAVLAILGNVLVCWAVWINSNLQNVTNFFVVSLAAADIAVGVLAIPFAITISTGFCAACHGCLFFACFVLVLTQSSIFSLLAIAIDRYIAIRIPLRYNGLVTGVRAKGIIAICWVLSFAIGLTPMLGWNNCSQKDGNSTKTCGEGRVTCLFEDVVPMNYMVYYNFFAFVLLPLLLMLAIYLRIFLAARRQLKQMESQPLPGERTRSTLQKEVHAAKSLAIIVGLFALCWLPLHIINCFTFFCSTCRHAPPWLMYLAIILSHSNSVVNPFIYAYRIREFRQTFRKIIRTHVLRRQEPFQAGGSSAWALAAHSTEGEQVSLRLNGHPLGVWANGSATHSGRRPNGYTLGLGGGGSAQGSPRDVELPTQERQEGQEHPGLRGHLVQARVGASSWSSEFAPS
Sequence of Adenosine receptor A2a (Rattus norvegicus) (P30543 whole entry): as above

Ratio Ki [4] | Ki [5] | inhibition [8] | Ki [11] | inhibition [12] | Ki [15] | Ki [21] | Ki [22] | Ki [23] | SMILES | Activity [1] | Activity [2] | Activity [3] | Activity [6] | Activity [7] | Activity [9] | Activity [10] | Activity [16] | Activity [18] | Activity [20] | Activity [24] | also measured
1 | > 10 µM | 0% | > 10 µM | 15% | > 10 µM | > 10 µM | > 10 µM | 1.29 µM | Cn1c(=O)c2c(nc3n2CCCN3C23CC4CC(CC(C4)C2)C3)n(C)c1=O | inactive | inactive | Non-toxic | inactive | Non-toxic | Non-toxic | inactive | inactive | inactive | Non-toxic | inactive | inhibition [13]: 7%; inhibition [14]: 13%; inhibition [17]: 0%; Activity [19]: inactive
– | – | – | – | – | – | – | 2.07 µM | 4.47 µM | CCn1c(=O)c2c(nc(/C=C/c3ccc(OC)c(OC)c3)n2C)n(CC)c1=O [ISTRADEFYLLINE] | – | – | – | – | – | – | – | – | – | – | – | inhibition [25]: 47%
44 | > 10 µM | 6% | 14.7 µM | – | 0.933 µM | 0.5 µM | 6.9 µM | > 10 µM | Cn1c(=O)c2c(nc3n2CCCN3CCC2=CCCCC2)n(C)c1=O | inactive | inactive | Non-toxic | inactive | Non-toxic | Non-toxic | inactive | inactive | inactive | Non-toxic | inactive | Ratio Ki [26]: 2; Ratio Ki [27]: 2; inhibition [28]: 23%; Activity [29]: inactive
> 4 | > 10 µM | 11% | > 10 µM | 41% | 1.61 µM | 2.58 µM | > 10 µM | > 10 µM | Cn1c(=O)c2c(nc3n2CCN3C2CCCCC2)n(C)c1=O | inactive | inactive | – | inactive | Non-toxic | Non-toxic | inactive | inactive | inactive | Non-toxic | inactive | inhibition [30]: 27%; Activity [31]: Non-toxic; inhibition [28]: 12%; Activity [19]: Active
